Reference: ChEMBL document CHEMBL4350976, “Sequence modification of heptapeptide selected by phage display as homing device for HT-29 colon cancer cells to improve the anti-tumour activity of drug delivery systems” (Eur J Med Chem, 2019)
Where a SMILES comes first, the peptide text is derived from it. The star is where a group is joined. X1 = COc1cccc2c1C(=O)c1c(O)c3c(c(O)c1C2=O)C[C@@](O)(/C(C)=N/OCC(=O)*)C[C@@H]3O[C@H]1C[C@H](N)[C@H](O)[C@H](C)O1

Experiments:
[1] = Toxicity in SCID mouse xenografted with human HT-29 cells assessed as animal death at 38.3 mg/kg, ip administered thrice in first week and twice in second week (on days 13, 16, 20, 23 and 27) starting from 13 days post inoculation measured upto 30 days post inoculation; type: organism-based; details: in vivo
Procedure, shortened: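 Female SCID mice (6–8 weeks, 22–27 g) with orthotopic HT-29 colon tumours. Conjugates given i.p. in distilled water for injection at 10 mg/kg Dau content (36.6 or 38.3 mg/kg conjugate) on days 13, 16, 20, 23 and 27, 8 mice/group. Study ended day 30; deaths and body weight recorded against a solvent-treated control group.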

[2] = Stability in serum free medium at 30 uM incubated for 3 hrs by LC/MS analysis
Procedure, shortened: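 Conjugates (30 μM) were incubated at 37 °C in serum-free medium. Samples were taken at 0 and 3 h, quenched with acetic acid, lyophilised, desalted on C18 spin columns and analysed by LC-MS.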

[3] = Solubility of compound; type: physicochemical
[4] = Stability in 2.5% fetal bovine serum containing medium at 30 uM measured after 24 hrs by LC/MS analysis; type: ADME, cell-free, Bos taurus; details: cattle
Procedure, shortened: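 Conjugates (30 μM) were incubated at 37 °C in medium containing 2.5% FBS. Samples were taken at 0, 3, 6 and 24 h, quenched with acetic acid, lyophilised, desalted on C18 spin columns and analysed by LC-MS. Cleavage products were identified by mass.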

[5] = Cytostatic activity against human WM983B cells preincubated for 24 hrs under serum free condition followed by compound washout and further incubation for 48 hrs in presence of serum by MTT assay; type: functional, cell-based
Procedure, shortened: (§1)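 Cells were grown at 37 °C in 5% CO2 in medium with 10% heat-inactivated FBS (20% for OVCAR-3) plus penicillin/streptomycin. The medium was RPMI-1640 for most lines, DMEM for U-87 MG and MRC-5, and IMDM for PE/CA-PJ lines. Seeding was 3×10^3–10×10^3 cells per well. Cells had 24 h compound exposure, a wash, and 48 h further culture. Read-out was MTT, normalized to untreated cells and fitted by nonlinear regression for IC50.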

A2058 = assay: Cytostatic activity against human A2058 cells preincubated for 24 hrs under serum free condition followed by compound washout and further incubation for 48 hrs in presence of serum by MTT assay; type: functional, cell-based; procedure, shortened: as §1
HepG2 = assay: Potency index, ratio of compound IC50 to Daunomycin IC50 for human HepG2 cells preincubated for 24 hrs under serum free condition followed by compound washout and further incubation for 48 hrs in presence of serum by MTT assay; type: functional
A549 [6] = assay: Potency index, ratio of compound IC50 to Daunomycin IC50 for human A549 cells preincubated for 24 hrs under serum free condition followed by compound washout and further incubation for 48 hrs in presence of serum by MTT assay; type: functional
A549 [7] = assay: Cytostatic activity against human A549 cells preincubated for 24 hrs under serum free condition followed by compound washout and further incubation for 48 hrs in presence of serum by MTT assay; type: functional, cell-based; procedure, shortened: as §1
WiDr = assay: Cytostatic activity against human WiDr cells preincubated for 24 hrs under serum free condition followed by compound washout and further incubation for 48 hrs in presence of serum by MTT assay; type: functional, cell-based; procedure, shortened: as §1
[8] = Drug uptake in mitochondria of human HT-29 cells assessed as increase in fluorescence at 50 uM after 30 mins by MitoTracker deep red staining based confocal microscopic analysis; type: ADME; details: ht-29, 0.5 h
Procedure, shortened: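 HT-29 cells were exposed to 50 µM conjugate for 30 min before imaging. Lysosomes were stained with LysoTracker Deep Red and mitochondria with MitoTracker Deep Red. Confocal imaging detected Dau at 550–600 nm.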

For COc1cccc2c1C(=O)c1c(O)c3c(c(O)c1C2=O)C[C@@](O)(/C(C)=N/OCC(=O)N[C@@H](CC(C)C)C(=O)N[C@@H](CCCNC(=N)N)C(=O)N[C@@H](CCCNC(=N)N)C(=O)N[C@@H](Cc1ccc(O)cc1)C(=O)N[C@H](C(=O)N[C@@H](Cc1cnc[nH]1)C(=O)N[C@@H](CC(C)C)C(=O)N[C@@H](Cc1ccccc1)C(=O)N[C@@H](Cc1ccc(O)cc1)C(=O)N[C@@H](C)C(=O)N[C@H](C(N)=O)[C@@H](C)O)C(C)C)C[C@@H]3O[C@H]1C[C@H](N)[C@H](O)[C@H](C)O1 (X1-LRRYVHLFYAT-NH2), the Activity [1] was “Non-Toxic”, the Stability [2] was “Stable” and the solubility [3] was “Soluble”. The Stability [4] was “Stable”, the IC50 [5] was 5.1 µM and the IC50 (A2058) was 3.5 µM. For the same compound, the “Ratio IC50” value (HepG2) was 220.2, the “Ratio IC50” value (A549 [6]) was 86.1 and the IC50 (A549 [7]) was 5.9 µM. For the same compound, the IC50 (WiDr) was 15.1 µM and the Drug uptake [8] was “Not Active”.
